Measurements collected from several papers.
Each line is one published result; the experiments were not run side by side.
Target: Dual specificity protein kinase CLK3 (CLK3, Homo sapiens, UniProt P49761)

| Compound | test | setting | endpoint | result |
| --- | --- | --- | --- | --- |
| Cn1cc(-c2cccc(N3CCc4c(sc5c4CC(C)(C)C5)C3=O)c2CO)cc(Nc2ccncn2)c1=O | enzyme activity, inhibitor | 1 µM | inhibition | 4% |
| Cn1cncc1[C@@](O)(COc1ccc(C#N)cc1-c1ccc(OC(F)(F)F)cc1)c1ccc(C#N)cc1 | cell-free assay, competition with immobilised ligand | 1 µM | remaining binding | 100% |
| Cc1nn(C)cc1-c1nc2c(N3CCN(Cc4ccc(Cl)cc4)CC3)c(Cl)cnc2[nH]1 | binding, competition with immobilised ligand | 1 µM | remaining binding | 88% |
| COc1cc(Nc2ncc(F)c(Nc3ccc4c(n3)NC(=O)C(C)(C)O4)n2)cc(OC)c1OC | binding, competition with immobilised ligand | 10 µM | inhibition | 78% |
| Nc1ncc(-c2nc(N3CCOCC3)nc(N3CCOCC3)n2)c(C(F)F)n1 | binding, competition with immobilised ligand | 10 µM | remaining binding | 90% |
| COc1ncccc1-c1cnn2ccc(N3CCN(C(=O)OC(C)C)CC3)nc12 | binding, competition with immobilised ligand | 1 µM | remaining binding | 78% |
| C#Cc1n[nH]c2c(-c3cn([C@@H](C)c4ccccn4)c(=O)[nH]c3=O)cc(F)cc12 | enzyme activity, inhibitor | 0.1 µM | inhibition | 0.7% |
| CC(C)(C)c1cc(C=C(C#N)C#N)cc(Br)c1O | enzyme activity, inhibitor | 0.5 µM | remaining activity | 122% |
| N#CC1(c2ccccn2)CCN(Cc2cc(C(=O)O)c(=O)n3ccccc23)CC1 | cell-free assay, competition with immobilised ligand | 1 µM | remaining binding | 100% |
| CCn1cnc2c(Nc3cccc(Cl)c3)nc(N[C@H]3CCCC[C@H]3N)nc21 | enzyme activity, inhibitor | 0.5 µM | remaining activity | 99.8% |
| Cn1cc(-c2cc(F)cc(N3CCn4c(cc5c4CCCC5)C3=O)c2CO)cc(Nc2ccc(N3CCN(C4COC4)CC3)cn2)c1=O | enzyme activity, inhibitor | 0.1 µM | inhibition | 11% |
